Nine compounds from ChEMBL document CHEMBL1687811, “Outbreak of meropenem-resistant Serratia marcescens comediated by chromosomal AmpC beta-lactamase overproduction and outer membrane protein loss” (2010) can be followed below.

For experiment [1], the system named is Serratia marcescens. Kind of experiment: Antimicrobial activity against beta-lactamase AmpC producing meropenem-resistant Serratia marcescens by agar dilution method. Type of experiment: functional. The method in brief: (§1)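 MICs by agar dilution following CLSI guidelines, with E. coli ATCC 25922 and P. aeruginosa ATCC 27853 as MIC reference strains. Where added, clavulanic acid served as the ESBL inhibitor and phenyl-arginine-β-naphthylamide as the efflux-pump inhibitor, each incorporated into the susceptibility test.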
A general note: In agar dilution, organisms are placed on agar that contains the substance at set levels.

Experiment [2] relates to Serratia marcescens. Kind of experiment: Antimicrobial activity against Serratia marcescens ATCC 8100 by agar dilution method. Type of experiment: functional. The method in brief: (§2)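 MICs by agar dilution following CLSI guidelines, with E. coli ATCC 25922 and P. aeruginosa ATCC 27853 as MIC reference strains. Where an inhibitor was added, boronic acid or cloxacillin served as the AmpC inhibitor.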

Experiment [3] relates to Escherichia coli. Kind of experiment: Antimicrobial activity against azide-resistant Escherichia coli J53 by agar dilution method.
Experiment [4] relates to Serratia marcescens. Kind of experiment: Antimicrobial activity against beta-lactamase ompC intact/ompF deficient Serratia marcescens isolate YMC0582 by agar dilution method. Type of experiment: functional. The method in brief: as §1
The test system of experiment [5] is Serratia marcescens. Kind of experiment: Antimicrobial activity against beta-lactamase ompC intact/ompF deficient Serratia marcescens isolate YMC0584 by agar dilution method. The experiment is classed as functional. The method in brief: as §1
Experiment [6] has as its system Serratia marcescens. Kind of experiment: Antimicrobial activity against beta-lactamase ompC intact/ompF deficient Serratia marcescens isolate YMC0583 by agar dilution method. The experiment is classed as functional. The method in brief:
as §1

Experiment [7] deals with Serratia marcescens. Kind of experiment: Antimicrobial activity against beta-lactamase ompC intact/ompF deficient Serratia marcescens isolate YMC0547 by agar dilution method. The experiment is classed as functional. The method in brief: as §1
Experiment [8] has as its system Serratia marcescens. Kind of experiment: Antimicrobial activity against beta-lactamase ompC intact/ompF deficient Serratia marcescens isolate YMC0564 by agar dilution method. The experiment is classed as functional. The method in brief: as §1
Experiment [9] relates to Serratia marcescens. Kind of experiment: Antimicrobial activity against beta-lactamase ompC intact/ompF deficient Serratia marcescens isolate YMC0566 by agar dilution method. Type of experiment: functional. The method in brief: as §1
The subject of experiment [10] is Serratia marcescens. Kind of experiment: Antimicrobial activity against beta-lactamase ompC intact/ompF deficient Serratia marcescens isolate YMC0570 by agar dilution method. The experiment is classed as functional. The method in brief:
as §1

Experiment [11] has as its system Serratia marcescens. Kind of experiment: Antimicrobial activity against beta-lactamase ompC intact/ompF deficient Serratia marcescens isolate YMC0573 by agar dilution method. Type of experiment: functional. The method in brief: as §1
Experiment [12] has as its system Serratia marcescens. Kind of experiment: Antimicrobial activity against beta-lactamase ompC intact/ompF deficient Serratia marcescens isolate YMC0579 by agar dilution method. Type of experiment: functional. The method in brief:
as §1

In experiment [13] the test system is Serratia marcescens. Kind of experiment: Antimicrobial activity against beta-lactamase ompC/ompF deficient Serratia marcescens ATCC 8100 by agar dilution method. The experiment is classed as functional.
In experiment [14] the test system is Serratia marcescens. Kind of experiment: Antimicrobial activity against beta-lactamase AmpC producing meropenem-resistant Serratia marcescens by agar dilution method in presence of 4 ug/ml of clavulanic acid. The experiment is classed as functional. The method in brief: as §1
Experiment [15] has as its system Escherichia coli. Kind of experiment: Antimicrobial activity against azide-resistant Escherichia coli J53 by agar dilution method in presence 4 ug/ml of clavulanic acid. The experiment is classed as functional. The method in brief:
as §1

Experiment [16] concerns Serratia marcescens. Kind of experiment: Antimicrobial activity against Serratia marcescens ATCC 8100 by agar dilution method in presence of 4 ug/ml of clavulanic acid. Type of experiment: functional. The method in brief: as §1
For experiment [17], the system named is Serratia marcescens. Kind of experiment: Antimicrobial activity against Serratia marcescens ATCC 8100 by agar dilution method in presence of 300 ug/ml of boronic acid. The experiment is classed as functional. The method in brief: as §2
Experiment [18] deals with Serratia marcescens. Kind of experiment: Antimicrobial activity against Serratia marcescens ATCC 8100 by agar dilution method in presence of 20 ug/ml of phenyl-arginine-beta-naphthylamide. Type of experiment: functional. The method in brief:
as §1

Experiment [19] relates to Serratia marcescens. Kind of experiment: Antimicrobial activity against Serratia marcescens ATCC 8100 by agar dilution method in presence of 250 ug/ml of cloxacillin. The experiment is classed as functional. The method in brief:
as §2

Values after ≈ are worked out from the molar mass of the structure shown. Bounds are passed on as bounds.

For `C[C@H]1[C@H](NC(=O)/C(=N\OC(C)(C)C(=O)O)c2csc(N)n2)C(=O)N1S(=O)(=O)O` [AZTREONAM], the MIC – broadly, the smallest concentration in the dilution series that meets the test's criterion for growth inhibition – was 8 µg/mL (≈ 18.4 µM) against Serratia marcescens [1] and 64 µg/mL (≈ 147 µM) against Serratia marcescens [2].
For `O=C(O)c1cn(C2CC2)c2cc(N3CCNCC3)c(F)cc2c1=O` [CIPROFLOXACIN], the MIC in the experiment on Serratia marcescens [1] is not above 0.12 µg/mL; with Serratia marcescens [2], 8 µg/mL (≈ 24.1 µM).
Take `CCN1CCN(C(=O)N[C@@H](C(=O)N[C@@H]2C(=O)N3[C@@H]2SC(C)(C)[C@@H]3C(=O)O)c2ccccc2)C(=O)C1=O` [PIPERACILLIN]: the MIC in the experiment on Serratia marcescens [1] was more than 256 µg/mL; against Escherichia coli [3], 1 µg/mL (≈ 1.93 µM); against Serratia marcescens [2], more than 256 µg/mL.
`C[C@@H](O)[C@H]1C(=O)N2C(C(=O)O)=C(SCCNC=N)C[C@H]12` [IMIPENEM ANHYDROUS]: the MIC in the experiment on Serratia marcescens [4] stood at 4 µg/mL (≈ 13.4 µM); in the experiment with Serratia marcescens [5], 8 µg/mL (≈ 26.7 µM); in the experiment on Serratia marcescens [6], 4 µg/mL (≈ 13.4 µM); with Serratia marcescens [7] it was 8 µg/mL (≈ 26.7 µM); against Serratia marcescens [8], 4 µg/mL (≈ 13.4 µM); in the experiment with Serratia marcescens [9] it was 4 µg/mL (≈ 13.4 µM). Besides, the MIC against Serratia marcescens [10] was found to be 4 µg/mL (≈ 13.4 µM); against Serratia marcescens [11], 4 µg/mL (≈ 13.4 µM); in the experiment with Serratia marcescens [12] it was 4 µg/mL (≈ 13.4 µM); with Serratia marcescens [13], 0.02 µg/mL (≈ 0.0668 µM); in the experiment with Serratia marcescens [1], 0.12 µg/mL (≈ 0.401 µM); against Serratia marcescens [2] it was 4 µg/mL (≈ 13.4 µM). The MIC in the experiment with Serratia marcescens [14] was determined as 0.06 µg/mL; with Escherichia coli [15] it was 0.12 µg/mL; in the experiment on Serratia marcescens [16] it was 4 µg/mL; with Serratia marcescens [17], 0.5 µg/mL; in the experiment on Serratia marcescens [18] it was 4 µg/mL; in the experiment on Serratia marcescens [19], 0.094 µg/mL.
`CO[C@@]1(NC(=O)Cc2cccs2)C(=O)N2C(C(=O)O)=C(COC(N)=O)CS[C@@H]21` [CEFOXITIN]: the results for the MIC in the experiment with Serratia marcescens [1], in the experiment on Escherichia coli [3] and with Serratia marcescens [2] were 4 µg/mL (≈ 9.36 µM), 4 µg/mL (≈ 9.36 µM) and more than 256 µg/mL, respectively.
On to GENTAMICIN, for which the MIC is 32 µg/mL in the experiment with Serratia marcescens [1] and more than 256 µg/mL against Serratia marcescens [2].
In the case of `C[C@@H](O)[C@H]1C(=O)N2C(C(=O)O)=C(S[C@@H]3CN[C@H](C(=O)N(C)C)C3)[C@H](C)[C@H]12` [MEROPENEM], the MIC stood at 16 µg/mL (≈ 41.7 µM) with Serratia marcescens [4]; 16 µg/mL (≈ 41.7 µM) against Serratia marcescens [5]; 16 µg/mL (≈ 41.7 µM) in the experiment on Serratia marcescens [6]; 32 µg/mL (≈ 83.4 µM) in the experiment on Serratia marcescens [7]; 16 µg/mL (≈ 41.7 µM) in the experiment with Serratia marcescens [8]; 16 µg/mL (≈ 41.7 µM) against Serratia marcescens [9]. In addition, the MIC with Serratia marcescens [10] came out at 16 µg/mL (≈ 41.7 µM); against Serratia marcescens [11], 16 µg/mL (≈ 41.7 µM); against Serratia marcescens [12], 16 µg/mL (≈ 41.7 µM); against Serratia marcescens [13], 0.25 µg/mL (≈ 0.652 µM); in the experiment with Serratia marcescens [1], 0.015 µg/mL (≈ 0.0391 µM); in the experiment with Escherichia coli [3], 0.03 µg/mL (≈ 0.0782 µM). Besides, the MIC worked out at 16 µg/mL (≈ 41.7 µM) in the experiment on Serratia marcescens [2]; 0.015 µg/mL in the experiment with Serratia marcescens [14]; 0.015 µg/mL with Escherichia coli [15]; 16 µg/mL in the experiment with Serratia marcescens [16]; 1 µg/mL in the experiment on Serratia marcescens [17]; 8 µg/mL in the experiment on Serratia marcescens [18]. In the experiment with Serratia marcescens [19], the MIC amounted to 0.008 µg/mL.
As to `CO/N=C(\C(=O)N[C@@H]1C(=O)N2C(C(=O)O)=C(COC(C)=O)CS[C@H]12)c1csc(N)n1` [CEFOTAXIME], the MIC with Serratia marcescens [1] is 32 µg/mL (≈ 70.3 µM); with Escherichia coli [3], not above 0.12 µg/mL; in the experiment with Serratia marcescens [2] it was more than 256 µg/mL.
With `CC(C)(O/N=C(\C(=O)N[C@@H]1C(=O)N2C(C(=O)[O-])=C(C[n+]3ccccc3)CS[C@H]12)c1csc(N)n1)C(=O)O` [CEFTAZIDIME], the MIC amounted to 2 µg/mL (≈ 3.66 µM) in the experiment on Serratia marcescens [1], 0.25 µg/mL (≈ 0.457 µM) with Escherichia coli [3] and 128 µg/mL (≈ 234 µM) against Serratia marcescens [2].
